Source: PubChem BioAssay (The Scripps Research Institute Molecular Screening Center)
This is a sample that favours compounds with a hit; in the whole collection about 3.6% have one here.
PAFAH2 FP inh = PAFAH2 enzyme inhibitors, primary screen, biochemical, fluorescence polarization, human; Platelet-activating factor acetylhydrolase 2, cytoplasmic (Homo sapiens), Q99487; recombinant PAFAH2, FP-rhodamine activity probe; inhibition, % at 3.39 µM; 0.99% of 340,000 active;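 active = inhibition above the mean over all tested compounds plus 3 SD, cut at about 30% in these data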;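 note: inhibitors block probe labeling of enzyme so polarization drops; 0% = enzyme with DMSO and 100% = wells lacking PAFAH2 protein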
PAFAH1B2 inh = PAFAH1B2 enzyme inhibitors, primary screen, biochemical, fluorescence polarization, human | Platelet-activating factor acetylhydrolase IB subunit alpha2 (Homo sapiens), P68402 | recombinant PAFAH1B2, FP-rhodamine activity probe | inhibition, % at 3.39 µM | 1.2% of 340,000 active | AID 492953, 2010;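 active = inhibition above the mean of all tested compounds plus 3 SD, cut at about 24% in these data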;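 note: 0% = enzyme with DMSO and 100% = wells lacking PAFAH1B2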
Target sequence (P68402 whole entry, looked up): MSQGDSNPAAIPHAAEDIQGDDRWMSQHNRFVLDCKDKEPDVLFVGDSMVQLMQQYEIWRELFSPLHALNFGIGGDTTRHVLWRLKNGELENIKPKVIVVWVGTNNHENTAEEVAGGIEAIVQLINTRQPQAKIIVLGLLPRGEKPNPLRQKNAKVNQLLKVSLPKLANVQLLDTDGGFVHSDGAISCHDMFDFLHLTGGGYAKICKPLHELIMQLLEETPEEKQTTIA
VIM-2 inh = VIM-2 metallo-beta-lactamase inhibitors, primary screen, biochemical, epi-absorbance readout, Pseudomonas aeruginosa enzyme; purified VIM-2, nitrocefin hydrolysis, epi-absorbance fluorescence; inhibition, % at 5.6 µM; 0.89% of 290,000 active;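 active = inhibition above the mean of all tested compounds plus 3 SD, cutoff set per screening run, cut at about 7.5% in these data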;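 note: red hydrolysis product quenches plate fluorescence so inhibitors raise well fluorescence; 0% = enzyme with DMSO and 100% = DMSO without enzyme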
IMP-1 inh = IMP-1 metallo-beta-lactamase inhibitors, primary screen, biochemical, epi-absorbance readout, Pseudomonas aeruginosa enzyme; metallo-beta-lactamase IMP-1 (Pseudomonas aeruginosa); 0.45% of 290,000 active; inhibition, % at 5.6 µM; AID 1556, 2009; purified IMP-1, nitrocefin hydrolysis, epi-absorbance fluorescence;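 active = inhibition above the mean plus 3 SD of all compounds in the same screening run, cut at about 4.5% in these data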;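 note: 0% = IMP-1 with DMSO and 100% = DMSO wells lacking enzyme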
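Material – recombinant IMP-1 enzyme, purified · Amount – IMP-1 0.2 nM before substrate addition · Medium – HEPES buffer pH 7.1 with ZnSO4 and Brij 35 · Timing – 25 °C, 15 min preincubation, 25 min reaction · Measured by – plate fluorescence quenching by hydrolysis product, ex 480/em 530 nm · Read-out – percent enzyme inhibition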
pPAFAH inh = pPAFAH enzyme inhibitors, primary screen, biochemical, fluorescence polarization, human; 1.5% of 330,000 active; Platelet-activating factor acetylhydrolase (Homo sapiens), Q13093; AID 463082, 2010; inhibition, % at 3.39 µM; recombinant pPAFAH, FP-rhodamine probe fluorescence polarization;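 active = inhibition above the mean inhibition across the screen plus 3 SD, cut at about 25% in these data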;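 note: inhibitors block binding of the rhodamine activity-based probe so polarization drops; 0% = enzyme with DMSO and 100% = wells lacking pPAFAH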
PAFAH1B3 inh = PAFAH1B3 enzyme inhibitors, primary screen, biochemical, fluorescence polarization, human | inhibition, % at 3.39 µM | 0.28% of 340,000 active | Platelet-activating factor acetylhydrolase IB subunit alpha1 (Homo sapiens), Q15102 | recombinant PAFAH1B3, FP-rhodamine probe | AID 492972, 2010;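 active = inhibition above the screen-wide average of all tested compounds plus 3 SD, cut at about 25% in these data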;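 note: 0% = enzyme with DMSO only and 100% = wells lacking PAFAH1B3 protein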
Target sequence (Q15102 whole entry, looked up): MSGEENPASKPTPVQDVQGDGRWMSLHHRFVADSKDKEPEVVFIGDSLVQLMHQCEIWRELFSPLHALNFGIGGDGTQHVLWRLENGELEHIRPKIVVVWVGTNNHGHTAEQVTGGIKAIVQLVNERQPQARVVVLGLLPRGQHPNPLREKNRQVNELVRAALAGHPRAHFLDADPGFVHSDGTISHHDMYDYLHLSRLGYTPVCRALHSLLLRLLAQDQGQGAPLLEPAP
Numbers without * were called inactive; . = not tested or not shown.

SMILES | PAFAH2 FP inh | PAFAH1B2 inh | VIM-2 inh | IMP-1 inh | pPAFAH inh | PAFAH1B3 inh
Cn1cc(/C=C/C(=O)c2ccccc2)c2ccccc21 | 11 | 2 | -3 | -2 | 11 | 3
O=C1Nc2ccccc2C1=Nc1cccc([N+](=O)[O-])c1 | -1 | 12 | -2 | -4 | 9 | 21
Cn1c(=O)c(=O)n(C)c2cc(S(=O)(=O)N3CCC(Cc4ccccc4)CC3)ccc21 | 2 | -1 | -3 | -3 | -7 | 5
CCc1n[nH]c(=S)n1/N=C/c1ccc(N(C)c2ccccc2)cc1 | -1 | -6 | 0 | -2 | 26* | 11
COc1ccc(NS(=O)(=O)c2cccc(C(=O)NCC3(N4CCCCC4)CCCCC3)c2)cc1 | -2 | -1 | . | . | 32* | 7
C/C(=N/NC(=O)c1cc2ccccc2cc1O)c1ccco1 | -7 | 5 | -2 | -6 | 40* | 15
O=C(O)CN1CCN(Cc2ccccc2)C1=O | -15 | 4 | 1 | -4 | 2 | 3
O=C1c2cc(O)c(O)cc2OC(c2ccc(O)c(O)c2)C1O (configuration not stated) | 3 | 6 | . | . | . | 18
Cc1ccc(N(C(=O)Cn2nnc3ccccc32)C(C(=O)NCc2ccccc2)c2ccccn2)cc1 (configuration not stated) | 2 | 26* | 0 | -4 | -1 | -4
COc1cccc(CCC(=O)Nc2cccc(S(=O)(=O)N3CCCC3)c2)c1OC | -3 | -5 | . | . | 0 | -6
Cc1ccc(C2=NC(=O)/C(=C/c3cc(O)c(O)c(Br)c3)S2)cc1 | 78* | 37* | -1 | 3 | . | 48*
CC(=O)c1cccc(OCC(=O)N(C)CC(=O)NCc2ccco2)c1 | -9 | -1 | . | . | 17 | 8
Cc1ccccc1NS(=O)(=O)c1ccc(C(=O)N2CCCCCC2)cc1 | 13 | -1 | . | . | 25* | -3
O=C(c1ccc(CS(=O)Cc2ccc(Cl)cc2)o1)N1CCN(c2ccccc2F)CC1 (configuration not stated) | 13 | 7 | -6 | -3 | 24 | 8
O=[N+]([O-])c1cccc(S(=O)(=O)N2CCCCC2)c1 | 9 | 8 | -1 | -2 | 6 | 6
S=C1NCN(CCc2ccccc2)CN1Cc1ccccc1 | 10 | 26* | -1 | -5 | -3 | 2
Cc1ccc(OCc2nnc(NC(=O)c3ccco3)s2)cc1 | 2 | 25* | -4 | -1 | -3 | 5
Cc1ccc(S(=O)(=O)N2CCC(=O)N(CCOCc3ccc(C(F)(F)F)cc3)CC2)cc1 | 8 | 16 | -4 | -1 | 30* | 7
CN(C)C(CNC(=O)c1ccc(C2SCCS2)cc1)c1ccccc1 (configuration not stated) | -7 | 6 | 0 | -1 | -1 | 4
COc1cc(OC)c2c(C)cc(=O)oc2c1 | 3 | -3 | 3 | 4.9* | -8 | 6
C/C(N)=C(/C#N)C(=O)COC(=O)CSc1ccccc1 | -8 | 26* | -4 | -4 | 2 | -7
CCN1CCCC1CN(Cc1cc2ccc(C)cc2[nH]c1=O)C(=S)Nc1ccc(F)cc1 (configuration not stated) | 5 | 2 | 10* | 0 | 4 | 1
CCCCNC(=O)C1c2ccccc2Oc2ccccc21 | 2 | 12 | -1 | -2 | 0 | 9
C=C(NC(=O)C(=C)NC(=O)c1csc(C2=NC3c4csc(n4)C4NC(=O)c5csc(n5)C([C@@](C)(O)C(C)O)NC(=O)C5CSC(=N5)/C(=C\C)NC(=O)C(C(C)O)NC(=O)c5csc(n5)[C@]3(CC2)NC(=O)C(C)NC(=O)C(=C)NC(=O)C(C)NC(=O)C(C(C)CC)NC2C=Cc3c(C(C)O)cc(nc3C2O)C(=O)OC4C)n1)C(N)=O (some centres not stated) | . | . | . | . | -1 | .
Cc1nn(-c2ccccc2)c(C)c1NC(=O)COC(=O)Cc1cccc(C(F)(F)F)c1 | 8 | 3 | . | . | 7 | 12
SMILES | PAFAH2 FP inh | PAFAH1B2 inh | VIM-2 inh | IMP-1 inh | pPAFAH inh | PAFAH1B3 inh
COc1cccc(-c2cc(C(F)(F)F)nc(N3CCC(C)CC3)n2)c1 | 3 | -4 | -2 | 4.5* | 2 | -8
CS(=O)(=O)C1=NSC2=NC(=O)/C(=C\c3cccn3-c3ccc(Cl)cc3)C(=N)N21 | -9 | 64* | 0 | -4 | -12 | 5
O=C(C[C@@H]1C/C=C/CC[C@@H](Cc2ccc(F)cc2)C(=O)O[C@H](c2ccccc2)CNC1=O)NCCO | -2 | 24* | . | . | 3 | -5
S=c1nc(C2CC2)[nH]c2ccccc12 | 8 | 5 | 11* | -3 | -5 | 9
CC/C=C\C/C=C\C/C=C\CCCCCCCC(=O)O | 23 | 7 | . | . | 24 | 21
Nc1ccc2c(c1)C(=O)C(=O)c1ccccc1-2 | 62* | 25* | 8 | -4 | 15 | 76*
COc1ccc(C(=S)N2CCOCC2)cc1OS(=O)(=O)c1ccc(Br)cc1 | 3 | 34* | 0 | -1 | 0 | 9
CC(C)(C)c1ccc(OCC(=O)NNC(=S)NC(=O)c2ccccc2[N+](=O)[O-])c(Br)c1 | 12 | 39* | -4 | -6 | 29* | 6
Cc1cc(Cl)ccc1OCC(=O)NNC(=O)C1CCCO1 (configuration not stated) | 4 | 5 | -3 | -4 | 0 | 19
O=C(CNS(=O)(=O)c1ccccc1)NCC(=O)OCc1ccc(Br)cc1 | 18 | 45* | -2 | -3 | 8 | 3
Cc1cc2cc(CNC(=O)c3ccc(S(=O)(=O)N4CCCC4)cc3)ccc2n1C | 13 | 10 | 0 | 0 | 4 | 2
CCCCN(C(=O)C(C)Oc1cccc(Cl)c1)c1c(N)n(CCC)c(=O)[nH]c1=O (configuration not stated) | 0 | 5 | . | . | 2 | 4
COc1ccc(CCNC(=O)c2cc3c(=O)n(C)c4ccccc4c3n2C)cc1OC | -2 | 2 | -1 | -3 | -1 | 3
Cc1ccc2c(c1C)-c1c(ccc(C)c1C)C(=O)C2=O | 31* | 15 | . | . | . | 70*
CC(O)[C@H]1CNCCN1CCc1cccc(F)c1 (some centres not stated) | -6 | 5 | . | . | 0 | 5
CC(C)C[C@H]1CN=C(Nc2ccccc2)N1CC1CCC(C)CC1 (some centres not stated) | 3 | -1 | 1 | -1 | 2 | -7
CCN(Cc1ccccc1)C(=O)c1ccc2c(=O)n3c(nc2c1)CCC3 | 5 | 6 | . | . | 9 | -3
Cc1ccc(NC(=S)N2CCN(CCN3C(=O)c4cccc5cccc(c45)C3=O)CC2)cc1 | -1 | 3 | 8.1* | -7 | 5 | -1
O=C(CN1C(=O)/C(=C/c2ccccc2F)SC1=S)NC1C=CS(=O)(=O)C1 (configuration not stated) | -5 | 3 | 0 | 7.0* | 0 | 6
CCN(CC)c1ccc(/C=N/N(c2ccccc2)c2ccccc2)c(O)c1 | -2 | 0 | -2 | -3 | 10 | 2
